According to ChEMBL document CHEMBL4411261, “Down-Regulation of the Androgen Receptor by G-Quadruplex Ligands Sensitizes Castration-Resistant Prostate Cancer Cells to Enzalutamide” (J Med Chem, 2018):
The source made the active and inactive calls. No cut-off for these calls is given here.

Experiments:
DU-145 [1] = experiment: Effect on c-MYC mRNA expression in human DU145 cells at IC50 after 48 hrs by RT-PCR analysis; type: functional, cell-based
How it was run: (§1)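 Transcripts quantified by TaqMan real-time PCR with RNaseP as normalizer; relative quantity versus untreated cells by the 2−ΔΔCt method. Panel genes measured with a 92-gene cancer-mechanism TaqMan array.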

DU-145 [2] = experiment: Effect on JUN mRNA expression in human DU145 cells at IC50 after 48 hrs by RT-PCR analysis; type: functional, cell-based; how it was run: as §1
CWR22R [3] = experiment: Synergistic cytotoxicity against human 22Rv1 cells expressing full length androgen receptor H875Y point mutant assessed as reduction in cell viability at 0.001 to 0.1 uM after 72 hrs in presence of Enzalutamide by MTS assay based CI-Fa plot analysis; type: functional
How it was run: (§2)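 Cells in RPMI-1640 with 10% fetal calf serum were exposed to ligand (0.001−0.1 μM) plus enzalutamide (0.5−50 μM) at a fixed ratio, five concentrations, for 72 h at 37 °C, 5% CO2. Viability read by MTS absorbance at 490 nm after 4 h. Combination index computed at ED50 and ED75 by the Chou–Talalay method.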

PNT1A = experiment: Cytotoxicity against human PNT1A cells assessed as reduction in cell viability after 48 hrs by MTS assay; type: cell-based
How it was run: (§3)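 Cells kept in RPMI-1640 with 10% fetal calf serum, 37 °C, 5% CO2. Seeded, after 24 h treated with 0.0001, 0.001, 0.01, 0.1, 1 and 10 μM compound (DMSO stocks freshly diluted in medium) for 48 h. MTS added 4 h, absorbance 490 nm; IC50 from curves of % viability inhibition versus DMSO-treated cells against log concentration.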

PC-3 [4] = experiment: Effect on c-MYC mRNA expression in human PC3 cells at IC50 after 48 hrs by RT-PCR analysis; type: functional, cell-based; how it was run: as §1
CWR22R [5] = experiment: Synergistic cytotoxicity against human 22Rv1 cells expressing full length androgen receptor H875Y point mutant assessed as combination index for reduction in cell viability measured at ED75 Enzalutamide at 0.001 to 0.1 uM after 72 hrs by MTS assay based Chou and Talay's plot analysis; type: functional; how it was run: as §2
CWR22R [6] = experiment: Synergistic cytotoxicity against human 22Rv1 cells expressing full length androgen receptor H875Y point mutant assessed as ED50 for Enzalutamide at 0.001 to 0.1 uM after 72 hrs by MTS assay; type: functional; conditions: 22Rv1, 72 h, read-out: ED50 (the source's name); how it was run: as §2
Quadruplex DNA [7] = experiment: Stabilization of AR G-quadruplex oligonucleotide in human 22Rv1 cells assessed as reduction in AR-Vs protein level by immunoblotting assay; type: cell-based
Quadruplex DNA [8] = experiment: Stabilization of AR3 G-quadruplex oligonucleotide (unknown origin) assessed as melting temperature at 16 uM after 16 hrs in presence of 100 mM K+ by CD spectra analysis (reference value: 78.8 +/- 1.7 degreeC); type: nucleic-acid assay
[9] = Binding affinity to 5'-Biotinylated-AGTGAGAGTGAGAGAGAGAGTGAGAGTGAGAGTGA ssDNA (unknown origin) by SPR analysis
How it was run: (§4)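 SPR on streptavidin chip; 5′-biotinylated oligo folded by heating 95 °C 5 min in 10 mM lithium cacodylate, 150 mM KCl, then immobilized at 30 nM to about 600 RU; empty reference cell. Compound 0.7−400 nM in HEPES-KCl (pH 7.4, 0.15 M KCl, 3 mM EDTA) at 40 °C, 40 μL/min, 260 s contact, 600 s dissociation; glycine pH 2.0 regeneration; steady-state affinity fit; at least two independent runs.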

Quadruplex DNA [10] = experiment: Stabilization of AR G-quadruplex oligonucleotide in human 22Rv1 cells assessed as up-regulation of WNT1 mRNA expression at IC50 after 48 hrs by RT-PCR analysis; type: cell-based; how it was run: as §1
Quadruplex DNA [11] = experiment: Stabilization of AR G-quadruplex oligonucleotide in human 22Rv1 cells assessed as up-regulation of BAX mRNA expression at IC50 after 48 hrs by RT-PCR analysis; type: cell-based; how it was run: as §1
Quadruplex DNA [12] = experiment: Stabilization of AR G-quadruplex oligonucleotide in human 22Rv1 cells assessed as down-regulation of KLK3 mRNA expression at IC50 after 6 to 72 hrs by RT-PCR analysis; type: cell-based; how it was run: as §1
[13] = Stabilization of 5'-FAM/3'-TAMRA labelled CTATAGCGCGCTATAG dsDNA (unknown origin) assessed as change in melting temperature t1/2 at 1 uM after 16 hrs in presence of 100 mM K+ by FRET assay
How it was run: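 FRET melting: FAM/TAMRA dual-labelled oligos (0.25 μM) folded in 10 mM lithium cacodylate pH 7.4 with 100 mM KCl (95 °C 5 min, cooled 4 h); ligand added at 1 μM final, 16 h room temperature. FAM emission followed 30−95 °C at 1 °C/min; curves normalized 0 to 1, T1/2 at 0.5 fraction.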

[14] = Drug uptake in human PNT1A cells at 160 nM after 24 hrs by DAPI staining-based fluorescence microscopic analysis; type: ADME, cell-based; conditions: 0.16 µM
Quadruplex DNA [15] = experiment: Stabilization of AR G-quadruplex oligonucleotide in human 22Rv1 cells assessed as regulation of AKT1 mRNA expression at IC50 after 48 hrs by RT-PCR analysis; type: cell-based; how it was run: as §1
[16] = Stabilization of AGTGAGAGTGAGAGAGAGAGTGAGAGTGAGAGTGA ssDNA (unknown origin) assessed as change in melting temperature at 16 uM after 16 hrs in presence of 100 mM K+ by CD spectra analysis
How it was run: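 CD: oligos at 4 μM final in 10 mM lithium cacodylate pH 7.4, 100 mM KCl, annealed 95 °C 5 min then 4 h room temperature; duplex from equimolar strands. Ligand 16 μM final, 16 h room temperature. Spectra 230−320 nm, 5 mm cell, two scans averaged at 20 °C, buffer-subtracted; melting from spectra 20−90 °C in 5 °C steps.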

Quadruplex DNA [17] = experiment: Stabilization of AR G-quadruplex oligonucleotide in human 22Rv1 cells assessed as reduction in AKT1 phosphorylation at S473 residues at IC50 after 48 hrs by Western immunoblot assay; type: cell-based
Quadruplex DNA [18] = experiment: Stabilization of AR G-quadruplex oligonucleotide in human 22Rv1 cells assessed as down-regulation of CCND1 mRNA expression at IC50 after 48 hrs by RT-PCR analysis; type: cell-based; how it was run: as §1
Quadruplex DNA [19] = experiment: Binding affinity to 5'-Biotinylated-AR1 G-quadruplex oligonucleotide (unknown origin) by SPR analysis; type: nucleic-acid assay; how it was run: as §4
Quadruplex DNA [20] = experiment: Stabilization of AR G-quadruplex oligonucleotide in human PC3 cells assessed as down-regulation of ITGB3 mRNA expression at IC50 after 48 hrs by RT-PCR analysis; type: cell-based
How it was run: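 PC-3 cells (RPMI-1640, 10% fetal calf serum) exposed at an equitoxic concentration. Expression of 92 cancer-mechanism genes measured on TaqMan Arrays. Change versus untreated cells computed by 2−ΔΔCt, with RNaseP as normalizer.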

PC-3 [21] = experiment: Cytotoxicity against human PC3 cells assessed as reduction in cell viability after 48 hrs by MTS assay; type: functional, cell-based; conditions: PC-3, 48 h; how it was run: as §3
Quadruplex DNA [22] = experiment: Stabilization of AR G-quadruplex oligonucleotide in human 22Rv1 cells assessed as reduction in AR-FL protein level by immunoblotting assay; type: cell-based

With `CN(C)CCCn1c(=O)c2ccc3c(=O)n(CCCN(C)C)c(=O)c4c5[nH]c6ccccc6[nH]c5c(c1=O)c2c34.Cl.Cl` as the compound, how does the Activity (DU-145 [1]) read?
The Activity was “inactive”.

And the Activity (DU-145 [2])?
Its Activity is “inactive”.

And the CI (CWR22R [3])?
The CI was less than 0.5.

What about the IC50 (PNT1A) of the same compound?
Its IC50 is 280 nM.

And the Activity (PC-3 [4])?
The Activity was “inactive”.

What about the CI (CWR22R [5]) of the same compound?
Its CI is less than 1.

What about the EC50 (CWR22R [6]) of the same compound?
Its EC50 is 290 nM.

What about the Activity (Quadruplex DNA [7]) of the same compound?
Its Activity is “Active”.

What about the Tm (Quadruplex DNA [8]) of the same compound?
The Tm was greater than 90 °C.

And the Kd [9]?
The Kd was 196 nM.

And the Activity (Quadruplex DNA [10])?
Its Activity is “Active”.

And the Activity (Quadruplex DNA [11])?
The Activity was “Active”.

What about the Activity (Quadruplex DNA [12]) of the same compound?
Its Activity is “Active”.

And the ΔTm [13]?
Its ΔTm is 1 °C.

And the Drug uptake [14]?
Its Drug uptake is “Active”.

What about the Activity (Quadruplex DNA [15]) of the same compound?
Its Activity is “Active”.

And the ΔTm [16]?
The ΔTm was 4.7 °C.

What about the Activity (Quadruplex DNA [17]) of the same compound?
The Activity was “Active”.

And the Activity (Quadruplex DNA [18])?
Its Activity is “Active”.

What about the Kd (Quadruplex DNA [19]) of the same compound?
Its Kd is 17.9 nM.

What about the Activity (Quadruplex DNA [20]) of the same compound?
Its Activity is “Active”.

What about the IC50 (PC-3 [21]) of the same compound?
Its IC50 is 180 nM.

What about the Activity (Quadruplex DNA [22]) of the same compound?
Its Activity is “Active”.
